Test results as given in ChEMBL document CHEMBL3232806 (J Med Chem, 2014).
pIC50: −log10 of the molar value. Values belong to the compound of their own block, whether it stands above or below them. Calls of active or inactive are those of the source. No cut-off for these calls is given here.

Assays:
[1] = molecular target: T1, NAD-dependent protein deacetylase sirtuin-1 (Homo sapiens) (UniProt Q96EB6); experiment: Inhibition of C-terminal His-6-tagged recombinant human SIRT1 expressed in Escherichia coli BL21(DE3) at 50 uM by luminescence assay relative to control
T1 sequence (whole entry): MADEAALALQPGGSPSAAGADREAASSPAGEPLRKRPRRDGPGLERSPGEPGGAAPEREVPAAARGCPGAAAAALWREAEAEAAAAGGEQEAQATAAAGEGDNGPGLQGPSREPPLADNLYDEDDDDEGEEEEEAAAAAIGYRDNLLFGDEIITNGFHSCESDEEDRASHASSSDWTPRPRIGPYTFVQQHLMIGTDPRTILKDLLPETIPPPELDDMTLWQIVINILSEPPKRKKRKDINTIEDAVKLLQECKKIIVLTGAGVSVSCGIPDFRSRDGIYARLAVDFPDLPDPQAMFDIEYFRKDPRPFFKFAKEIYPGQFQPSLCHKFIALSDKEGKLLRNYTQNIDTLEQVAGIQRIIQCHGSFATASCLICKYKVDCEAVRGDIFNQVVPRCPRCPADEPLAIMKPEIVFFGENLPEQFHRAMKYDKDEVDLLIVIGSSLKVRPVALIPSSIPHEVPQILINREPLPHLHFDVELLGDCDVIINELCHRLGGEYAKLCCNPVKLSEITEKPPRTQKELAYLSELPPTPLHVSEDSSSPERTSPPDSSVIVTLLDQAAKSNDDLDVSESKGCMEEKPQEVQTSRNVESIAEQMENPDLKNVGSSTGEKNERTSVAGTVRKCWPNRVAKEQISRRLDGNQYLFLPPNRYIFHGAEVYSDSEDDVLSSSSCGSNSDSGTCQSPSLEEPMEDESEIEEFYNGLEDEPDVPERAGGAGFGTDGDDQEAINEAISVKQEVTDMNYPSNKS
Summary of the method: (§1)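 Single-point inhibition at 50 μM compound was measured by the luminescent SIRT-Glo assay. SIRT1 was human His6-tagged (C-terminal), expressed in E. coli BL21-DE3 with IPTG induction and purified on Ni-NTA. SIRT2 was obtained commercially.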

[2] = molecular target: T2, NAD-dependent protein deacetylase sirtuin-2 (Homo sapiens) (UniProt Q8IXJ6); experiment: Inhibition of SIRT2 (unknown origin) at 50 uM by luminescence assay relative to control; summary of the method: as §1
T2 sequence (whole entry): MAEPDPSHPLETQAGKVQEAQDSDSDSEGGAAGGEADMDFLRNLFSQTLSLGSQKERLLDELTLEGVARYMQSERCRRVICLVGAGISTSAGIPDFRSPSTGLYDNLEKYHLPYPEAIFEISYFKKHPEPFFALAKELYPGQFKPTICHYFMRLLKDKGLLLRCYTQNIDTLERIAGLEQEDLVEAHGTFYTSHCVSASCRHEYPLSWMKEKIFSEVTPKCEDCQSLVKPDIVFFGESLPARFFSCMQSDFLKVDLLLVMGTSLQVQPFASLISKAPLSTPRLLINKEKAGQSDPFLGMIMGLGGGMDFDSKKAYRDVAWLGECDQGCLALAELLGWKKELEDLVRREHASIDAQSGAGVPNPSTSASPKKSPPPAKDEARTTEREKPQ

[3] = molecular target: T3, NAD-dependent protein deacetylase sirtuin-2 (Homo sapiens, UniProt Q8IXJ6); experiment: Inhibition of SIRT2 (unknown origin) by luminescence assay
T3 sequence (Q8IXJ6 whole entry): T2 sequence (whole entry)
Summary of the method: (§2)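 Inhibition was measured by the luminescent SIRT-Glo assay. SIRT1 was human C-terminal His6-tagged, expressed in E. coli BL21-DE3 and purified on Ni-NTA; SIRT2 was commercial. IC50 values were determined in triplicate and averaged over two independent experiments.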

[4] = molecular target: T4, NAD-dependent protein deacetylase sirtuin-1 (Homo sapiens, UniProt Q96EB6); experiment: Inhibition of C-terminal His-6-tagged recombinant human SIRT1 expressed in Escherichia coli BL21(DE3) by luminescence assay
T4 sequence (Q96EB6 whole entry): T1 sequence (whole entry)
Summary of the method: as §2, with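 “commercial. Compounds were titrated over five 3-fold dilutions from DMSO stocks (final DMSO 0.25%).” for “commercial.”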

[5] = molecular target: T5, NAD-dependent protein deacetylase sirtuin-3, mitochondrial (Homo sapiens, UniProt Q9NTG7); experiment: Inhibition of SIRT3 (unknown origin) by luminescence assay
T5 sequence (Q9NTG7 whole entry): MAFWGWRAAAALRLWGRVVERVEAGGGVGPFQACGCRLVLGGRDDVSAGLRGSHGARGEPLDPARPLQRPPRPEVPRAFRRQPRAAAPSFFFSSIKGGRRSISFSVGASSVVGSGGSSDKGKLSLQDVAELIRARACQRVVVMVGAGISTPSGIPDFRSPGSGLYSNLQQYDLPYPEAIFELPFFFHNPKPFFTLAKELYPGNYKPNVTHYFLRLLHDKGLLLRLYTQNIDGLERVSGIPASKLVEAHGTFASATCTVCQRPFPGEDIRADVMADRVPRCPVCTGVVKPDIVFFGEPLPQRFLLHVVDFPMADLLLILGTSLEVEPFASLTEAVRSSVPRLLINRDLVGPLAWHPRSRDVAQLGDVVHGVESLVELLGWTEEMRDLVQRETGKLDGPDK

[6] = system: Daudi; experiment: Antiproliferative activity against human Daudi cells assessed as growth inhibition after 72 hrs by Cell Titer Glo assay; assay type: functional, cell-based
Summary of the method: (§3)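 Cell lines from ATCC were grown under standard conditions and dispensed into 96-well plates. Compounds were added from 100% DMSO stocks (final DMSO 0.25%) alongside DMSO controls and incubated for 72 h. Viable cells were quantified by CellTiterGlo luminescence. Assays were run in triplicate, and values are averages of two independent experiments.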

[7] = Cytotoxicity against EBV immortalized human B2 cells assessed as cell viability after 72 hrs by Cell Titer Glo assay; assay type: cell-based; summary of the method: as §3
[8] = system: HCT-116; experiment: Antiproliferative activity against human HCT116 cells assessed as growth inhibition after 72 hrs by Cell Titer Glo assay; assay type: functional, cell-based; conditions: HCT-116, 72 h; summary of the method: as §3
[9] = Cytotoxicity against EBV immortalized human B1 cells assessed as cell viability after 72 hrs by Cell Titer Glo assay; assay type: cell-based; conditions: B1, 72 h; summary of the method: as §3
[10] = Antiproliferative activity against human OCI-Ly8-LAM53 cells assessed as growth inhibition after 72 hrs by Cell Titer Glo assay; assay type: functional, cell-based; summary of the method: as §3
[11] = Antiproliferative activity against human Oku cells assessed as growth inhibition after 72 hrs by Cell Titer Glo assay; assay type: functional, cell-based; summary of the method: as §3
[12] = Antiproliferative activity against human Dakiki cells assessed as growth inhibition after 72 hrs by Cell Titer Glo assay; assay type: functional, cell-based; summary of the method: as §3
[13] = Antiproliferative activity against human Mutu cells assessed as growth inhibition after 72 hrs by Cell Titer Glo assay; assay type: functional, cell-based; summary of the method: as §3
[14] = Antiproliferative activity against human NAMALWA cells assessed as growth inhibition after 72 hrs by Cell Titer Glo assay; assay type: functional, cell-based; conditions: NAMALVA; summary of the method: as §3
[15] = Antiproliferative activity against human SU-DHL4 cells assessed as growth inhibition after 72 hrs by Cell Titer Glo assay; assay type: functional, cell-based, SUD4; conditions: SU-DHL-4, 72 h; summary of the method: as §3
[16] = Antiproliferative activity against human OVCAR3 cells assessed as growth inhibition after 72 hrs by Cell Titer Glo assay; assay type: functional, cell-based; conditions: OVCAR-3, 72 h; summary of the method: as §3
[17] = system: NAMALVA; experiment: Induction of apoptosis in human NAMALWA cells assessed as early stage apoptotic level after 16 hrs by annexin V-PE/DAPI-staining-based FACS analysis; assay type: functional, cell-based
[18] = molecular target: T1, NAD-dependent protein deacetylase sirtuin-1 (Homo sapiens); experiment: Binding affinity to C-terminal His-6-tagged recombinant human SIRT1 expressed in Escherichia coli BL21(DE3) at 200 uM by STD NMR method
Summary of the method: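 STD NMR was done in D2O. SIRT1 stock (12 μM) was dialyzed against deuterated PBS. Samples held 1.5 μM SIRT1 and 200 μM ligand in PBS/D2O pH 7.4 (uncorrected) with 1% DMSO-d6. At 25 °C, interleaved FIDs were collected with on-resonance (−0.5 ppm) and off-resonance (40 ppm) irradiation, 2048 transients, in duplicate.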

[19] = molecular target: T1, NAD-dependent protein deacetylase sirtuin-1 (Homo sapiens); experiment: Binding affinity to C-terminal His-6-tagged recombinant human SIRT1 expressed in Escherichia coli BL21(DE3) at 200 uM by [1H]NMR method

SMILES: O=c1[nH][nH]c(-c2ccc(C(F)(F)F)cc2)c1Cc1c(O)ccc2ccccc12
- inhibition [1]: 48%
- inhibition [2]: 29%

SMILES: CC(C)c1ccc(-c2[nH][nH]c(=O)c2Cc2c(O)ccc3nc(Cl)ccc23)cc1
- pIC50 [3]: 4.17
- inhibition [1]: 85%
- inhibition [2]: 37%
- pIC50 [4]: 4.68
- pIC50 [5]: 3.91

SMILES: COc1cc2ccccc2c(Cc2c(-c3ccc(C)cc3)[nH][nH]c2=O)c1O
- pIC50 [6]: 4.68
- pIC50 [7]: 4.24
- pIC50 [8]: < 4.10
- pIC50 [9]: 4.39
- pIC50 [3]: < 3.70
- pIC50 [10]: 4.49
- inhibition [1]: 78%
- inhibition [2]: 19%
- pIC50 [4]: 4.59
- pIC50 [11]: 4.96
- pIC50 [12]: 4.54
- pIC50 [13]: 4.82
- pIC50 [14]: 4.82
- pIC50 [15]: 4.11
- pIC50 [16]: 4.89
- pIC50 [5]: < 3.70

SMILES: O=c1[nH][nH]c(-c2ccc(F)cc2)c1Cc1c(O)ccc2ccccc12
- inhibition [1]: 24%
- inhibition [2]: 29%

SMILES: Cc1ccc(-c2[nH]oc(=O)c2Cc2c(O)ccc3cc(Br)ccc23)cc1
- pIC50 [7]: 4.55
- pIC50 [8]: 5.10
- pIC50 [9]: 4.66
- pIC50 [3]: 4.89
- pIC50 [10]: 5.15
- inhibition [1]: 5%
- inhibition [2]: 87%
- pIC50 [4]: < 3.70
- pIC50 [11]: 5.30
- pIC50 [12]: 5.15
- pIC50 [13]: 5.52
- pIC50 [14]: 5.40
- Activity [17]: Dose-dependent effect
- pIC50 [16]: 5.00
- pIC50 [5]: < 3.70

SMILES: O=c1[nH][nH]c(-c2ccccc2)c1Cc1c(O)ccc2ccccc12
- inhibition [1]: 48%
- inhibition [2]: 18%

SMILES: Cc1cc(Cl)nc2ccc(O)c(Cc3c(-c4ccccc4)[nH][nH]c3=O)c12
- inhibition [1]: 27%
- inhibition [2]: 24%

SMILES: O=c1[nH][nH]c(-c2cccc(Br)c2)c1Cc1c(O)ccc2ccccc12
- inhibition [1]: 8%
- inhibition [2]: 25%

Now from value to compound:

- inhibition [1]: 45%
- inhibition [2]: 23%
SMILES: CCc1ccc2c(Cc3c(-c4ccc(C)cc4)[nH][nH]c3=O)c(O)ccc2c1

- inhibition [1]: 40%
- inhibition [2]: 30%
SMILES: COc1ccc(-c2[nH][nH]c(=O)c2Cc2c(O)ccc3cc(Br)ccc23)cc1

- inhibition [1]: 25%
- inhibition [2]: 21%
SMILES: Cc1ccc(-c2[nH][nH]c(=O)c2Cc2c(O)ccc3cc(C#N)ccc23)cc1

- Activity [18]: Active
- inhibition [1]: 45%
- inhibition [2]: 17%
- Activity [19]: Active
SMILES: Cc1ccc(-c2[nH][nH]c(=O)c2Cc2c(O)ccc3nc(Cl)ccc23)cc1

- inhibition [1]: 42%
- inhibition [2]: 38%
SMILES: Cc1ccc(-c2[nH][nH]c(=O)c2Cc2c(O)ccc3ccc(Br)cc23)cc1
